Laboratory results published in ChEMBL document CHEMBL3044971, “Dialkoxybenzene and dialkoxyallylbenzene feeding and oviposition deterrents against the cabbage looper, Trichoplusia ni: potential insect behavior control agents” (J Agric Food Chem, 2010).

Columns and labels:
Trichoplusia ni [1] = experiment: Feeding deterrent activity against freshly molted third-instar larval stage of Trichoplusia ni (cabbage looper) in compound pretreated cabbage leaves at 50 ug/cm2 after 3 to 5 hr by leaf disk choice bioassay; format: functional
How it was run: (§1)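 Leaf-disk choice test on greenhouse cabbage (Stonehead) leaves from 5-6-week plants. Freshly molted third-instar T. ni from a diet-reared colony (>50 generations) were starved 4-5 h. One disk had 10 μL test solution painted on each side, the other carrier solvent only. There were 25 larvae per treatment. Run ended at ~50% control disk eaten (3-5 h). Deterrence = (C−T)/(C+T)×100 from consumed areas.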

Trichoplusia ni [2] = experiment: Feeding deterrent activity against freshly molted third-instar larval stage of Trichoplusia ni (cabbage looper) in compound pretreated cabbage leaves after 3 to 5 hr by leaf disk choice bioassay; format: functional, organism-based; how it was run: as §1
Trichoplusia ni [3] = experiment: Oviposition deterrent activity against adult female Trichoplusia ni (cabbage looper) moths introduced along with male moths into oviposition cage containing compound pretreated cabbage leaves assessed as eggs laying on the leaf disks at 0.25% after 48 hr; format: functional
How it was run: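 Choice test: one male and one female moth were caged with a control and a treated cabbage leaf (~100-110 cm²). Each side was sprayed with 0.5 mL MeOH or methanolic test solution at 0.25%. Values are mean ± SE, N = 35-40.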

Trichoplusia ni [4] = conditions: in vivo, 24 h

Structure (SMILES) | Activity (Trichoplusia ni [1]) [%] | DC50 (Trichoplusia ni [2]) [microg/cm2] | Activity (Trichoplusia ni [3]) [%] | mortality (Trichoplusia ni [4]) [%]
C=CCc1cc(OCCCC)ccc1OCC | 66 | 22 | 64 | 3.3
C=CCc1cccc(OCCC(C)C)c1OCCC(C)C | 22 |  |  | 7
C=CCc1c(OC)cccc1OCCC | 100 | 14 | 17 | 
CC(C)CCOc1ccc2c(c1)CC(C)O2 (configuration not stated) | 100 | 16 | -12 | 1
CCCCOc1ccc2c(c1)CC(C)O2 (configuration not stated) | 100 | 16 | -12 | 1
CCCOc1ccc2c(c1)CC(C)O2 (configuration not stated) | 100 | 16 | -12 | 1
CCOc1ccc2c(c1)CC(C)O2 (configuration not stated) | 100 | 16 | -12 | 1
COc1ccc2c(c1)CC(C)O2 (configuration not stated) | 100 | 16 | -12 | 1
C=CCOc1ccc(OCCC(C)C)cc1CC=C | 29 |  |  | 
C=CCOc1ccc(OCCCC)cc1CC=C | 29 |  |  | 
C=CCOc1ccc(OCCC)cc1CC=C | 29 |  |  | 
C=CCOc1ccc(OCC)cc1CC=C | 29 |  |  | 
C=CCOc1ccc(OC)cc1CC=C | 29 |  |  | 
C=CCc1cc(OCCC(C)C)ccc1OCCCC | 23 |  | -14 | 
C=CCc1cc(OCCCC)ccc1OCCCC | 23 |  | -14 | 
C=CCc1cc(OCC)ccc1OCCCC | 23 |  | -14 | 
C=CCc1cc(OCCC)ccc1OCCCC | 23 |  | -14 | 
C=CCc1cc(OC)ccc1OCCCC | 23 |  | -14 | 
C=CCc1cc(OC)ccc1OCCC | 92 | 9.4 | 7 | 6.4
C=CCc1cc(OCCC(C)C)ccc1OCC | 66 | 22 | 64 | 3.3
C=CCc1cc(OCCC)ccc1OCC | 66 | 22 | 64 | 3.3

Structure (SMILES) | Activity (Trichoplusia ni [1]) [%] | DC50 (Trichoplusia ni [2]) [microg/cm2] | Activity (Trichoplusia ni [3]) [%] | mortality (Trichoplusia ni [4]) [%]
C=CCc1cc(OC)ccc1OCC | 66 | 22 | 64 | 3.3
C=CCc1cc(OCC)ccc1OCC | 66 | 22 | 64 | 3.3
C=CCc1cc(OCCCC)ccc1O | 51 | 57 | 51 | 3.3
C=CCc1cc(OCCC(C)C)ccc1O | 51 | 57 | 51 | 3.3
C=CCc1cc(OCC)ccc1O | 51 | 57 | 51 | 3.3
C=CCc1cc(OCCC)ccc1O | 51 | 57 | 51 | 3.3
C=CCc1cc(OC)ccc1O | 51 | 57 | 51 | 3.3
C=CCOc1c(CC=C)cccc1OCCCC | 22 |  |  | 7
C=CCOc1c(CC=C)cccc1OCCC(C)C | 22 |  |  | 7
C=CCOc1c(CC=C)cccc1OCCC | 22 |  |  | 7
C=CCOc1c(CC=C)cccc1OC | 22 |  |  | 7
C=CCOc1c(CC=C)cccc1OCC | 22 |  |  | 7
C=CCc1cccc(OCCCC)c1OCCC(C)C | 22 |  |  | 7
C=CCc1cccc(OCCC)c1OCCC(C)C | 22 |  |  | 7
C=CCc1cccc(OC)c1OCCC(C)C | 22 |  |  | 7
C=CCc1cccc(OCC)c1OCCC(C)C | 22 |  |  | 7
C=CCc1cccc(OCCCC)c1OCCCC | 6 |  |  | 1
C=CCc1cccc(OCCC(C)C)c1OCCCC | 6 |  |  | 1
C=CCc1cccc(OCCC)c1OCCCC | 6 |  |  | 1
C=CCc1cccc(OC)c1OCCCC | 6 |  |  | 1
C=CCc1cccc(OCC)c1OCCCC | 6 |  |  | 1

Structure (SMILES) | Activity (Trichoplusia ni [1]) [%] | DC50 (Trichoplusia ni [2]) [microg/cm2] | Activity (Trichoplusia ni [3]) [%] | mortality (Trichoplusia ni [4]) [%]
C=CCc1cccc(OCCCC)c1OCCC | 31 |  |  | 47
C=CCc1cccc(OCCC(C)C)c1OCCC | 31 |  |  | 47
C=CCc1cccc(OCCC)c1OCCC | 31 |  |  | 47
C=CCc1cccc(OC)c1OCCC | 31 |  |  | 47
C=CCc1cccc(OCC)c1OCCC | 31 |  |  | 47
C=CCc1cccc(OCCCC)c1O | 100 | 20.6 | 7 | 17
C=CCc1cccc(OCCC(C)C)c1O | 100 | 20.6 | 7 | 17
C=CCc1cccc(OCC)c1O | 100 | 20.6 | 7 | 17
C=CCc1cccc(OCCC)c1O | 100 | 20.6 | 7 | 17
C=CCc1cccc(OC)c1O | 100 | 20.6 | 7 | 17
C=CCOc1cccc(OCCC(C)C)c1 |  |  | 10 | 
C=CCOc1cccc(OC)c1 | 66 | 34 | 9 | 33
C=CCOc1cccc(OCC=C)c1 | 97 | 20 | 26 | 13
C=CCOc1ccccc1OCCC(C)C |  |  | 26 | 
C=CCOc1ccc(OCC)cc1 [1-allyloxy-4-ethoxybenzene] | 73 | 30 | 17 | 
C=CCOc1ccc(OCCC(C)C)cc1 [1-allyloxy-4-isopentoxybenzene] |  |  | -25 | 
C=CCOc1ccc(OCCC)cc1 [1-allyloxy-4-propoxybenzene] | 100 | 0.5 | 21 | 
C=CCOc1cccc(O)c1 [3-(ALLYLOXY)PHENOL] | 36 |  | 5 | 
C=CCc1ccc(O)c(OC)c1 [EUGENOL] | 44 | 56 |  | 30
C=CCc1ccc(OC)c(OC)c1 [METHYLEUGENOL] | 64 | 26 | -22 | 
